System: Fibroblast
Experiment: Multiplex assay against human fibroblast
Format: toxicity, cell-based
Procedure, shortened: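 Imaging took place on a CQ1 microscope at 37°C and 5% CO2 once compound had been added to live cells stained at seeding with Hoechst33342, BioTracker Green Microtubule Cytoskeleton Dye, MitoTracker Red and Annexin V Alexa Fluor 680. CellPathfinder machine-learning gating classed cells as Hoechst high-intensity objects or normal cells, classed normal cells as having healthy, pyknosed or fragmented nuclei, and classed pyknosed cells as mitotic or apoptotic. Tubulin, mitochondrial-mass and membrane-permeability phenotypes are per cents of the healthy-nucleus cells.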

[1] = 12 h, 1 µM, compound concentration 1 uM, replicate 1
[2] = 12 h, 1 µM, compound concentration 1 uM, replicate 2
[3] = 12 h, 10 µM, compound concentration 10 uM, replicate 1
[4] = 12 h, 10 µM, compound concentration 10 uM, replicate 2
[5] = 24 h, 1 µM, compound concentration 1 uM, replicate 1
[6] = 24 h, 1 µM, compound concentration 1 uM, replicate 2
[7] = 24 h, 10 µM, compound concentration 10 uM, replicate 1
[8] = 24 h, 10 µM, compound concentration 10 uM, replicate 2
[9] = 48 h, 1 µM, compound concentration 1 uM, replicate 1
[10] = 48 h, 1 µM, compound concentration 1 uM, replicate 2
[11] = 48 h, 10 µM, compound concentration 10 uM, replicate 1
[12] = 48 h, 10 µM, compound concentration 10 uM, replicate 2

Cl.N#Cc1ccc2[nH]cc(CCCCN3CCN(c4ccc5oc(C(N)=O)cc5c4)CC3)c2c1 [VILAZODONE HYDROCHLORIDE]
Population Apoptotic (%) [1]: 75% | Population Fragmented Nuclei (%) [1]: 38% | Population Healthy Nuclei (%) [1]: 22% | Population Hoechst High Intensity Objects (%) [1]: 19% | Population Membrane Permeable-Phenotype (%) [1]: 28% | Population Mitochondria Different-Phenotype (%) [1]: 9% | Population Mitotic Cells (%) [1]: 25% | Population Normal (%) [1]: 80% | Population Pyknosed Nuclei (%) [1]: 38% | Population Tubulin-Different-Phenotype (%) [1]: 47% | Total Cell Count [1]: 116 | Population Apoptotic (%) [2]: 27% | Population Fragmented Nuclei (%) [2]: 14% | Population Healthy Nuclei (%) [2]: 70% | Population Hoechst High Intensity Objects (%) [2]: 2% | Population Membrane Permeable-Phenotype (%) [2]: 6% | Population Mitochondria Different-Phenotype (%) [2]: 30% | Population Mitotic Cells (%) [2]: 72% | Population Normal (%) [2]: 97% | Population Pyknosed Nuclei (%) [2]: 15% | Population Tubulin-Different-Phenotype (%) [2]: 18% | Total Cell Count [2]: 50 | Population Apoptotic (%) [3]: 69% | Population Fragmented Nuclei (%) [3]: 19% | Population Healthy Nuclei (%) [3]: 18% | Population Hoechst High Intensity Objects (%) [3]: 35% | Population Membrane Permeable-Phenotype (%) [3]: 17% | Population Mitochondria Different-Phenotype (%) [3]: 21% | Population Mitotic Cells (%) [3]: 30% | Population Normal (%) [3]: 64% | Population Pyknosed Nuclei (%) [3]: 62% | Population Tubulin-Different-Phenotype (%) [3]: 52% | Total Cell Count [3]: 197 | Population Apoptotic (%) [4]: 67% | Population Fragmented Nuclei (%) [4]: 20% | Population Healthy Nuclei (%) [4]: 14% | Population Hoechst High Intensity Objects (%) [4]: 10% | Population Membrane Permeable-Phenotype (%) [4]: 38% | Population Mitochondria Different-Phenotype (%) [4]: 46% | Population Mitotic Cells (%) [4]: 32% | Population Normal (%) [4]: 89% | Population Pyknosed Nuclei (%) [4]: 64% | Population Tubulin-Different-Phenotype (%) [4]: 92% | Total Cell Count [4]: 72 | Population Apoptotic (%) [5]: 63% | Population Fragmented Nuclei (%) [5]: 32% | Population Healthy Nuclei (%) [5]: 42% | Population Hoechst High Intensity Objects (%) [5]: 25% | Population Membrane Permeable-Phenotype (%) [5]: 21% | Population Mitochondria Different-Phenotype (%) [5]: 8% | Population Mitotic Cells (%) [5]: 36% | Population Normal (%) [5]: 74% | Population Pyknosed Nuclei (%) [5]: 25% | Population Tubulin-Different-Phenotype (%) [5]: 51% | Total Cell Count [5]: 118 | Population Apoptotic (%) [6]: 60% | Population Fragmented Nuclei (%) [6]: 15% | Population Healthy Nuclei (%) [6]: 78% | Population Hoechst High Intensity Objects (%) [6]: 1% | Population Membrane Permeable-Phenotype (%) [6]: 3% | Population Mitochondria Different-Phenotype (%) [6]: 19% | Population Mitotic Cells (%) [6]: 40% | Population Normal (%) [6]: 98% | Population Pyknosed Nuclei (%) [6]: 6% | Population Tubulin-Different-Phenotype (%) [6]: 18% | Total Cell Count [6]: 54 | Population Apoptotic (%) [7]: 66% | Population Fragmented Nuclei (%) [7]: 22% | Population Healthy Nuclei (%) [7]: 23% | Population Hoechst High Intensity Objects (%) [7]: 35% | Population Membrane Permeable-Phenotype (%) [7]: 50% | Population Mitochondria Different-Phenotype (%) [7]: 20% | Population Mitotic Cells (%) [7]: 33% | Population Normal (%) [7]: 64% | Population Pyknosed Nuclei (%) [7]: 53% | Population Tubulin-Different-Phenotype (%) [7]: 50% | Total Cell Count [7]: 197 | Population Apoptotic (%) [8]: 75% | Population Fragmented Nuclei (%) [8]: 31% | Population Healthy Nuclei (%) [8]: 9% | Population Hoechst High Intensity Objects (%) [8]: 18% | Population Membrane Permeable-Phenotype (%) [8]: 30% | Population Mitochondria Different-Phenotype (%) [8]: 90% | Population Mitotic Cells (%) [8]: 24% | Population Normal (%) [8]: 81% | Population Pyknosed Nuclei (%) [8]: 59% | Population Tubulin-Different-Phenotype (%) [8]: 90% | Total Cell Count [8]: 79 | Population Apoptotic (%) [9]: 60% | Population Fragmented Nuclei (%) [9]: 35% | Population Healthy Nuclei (%) [9]: 53% | Population Hoechst High Intensity Objects (%) [9]: 30% | Population Mitochondria Different-Phenotype (%) [9]: 0% | Population Mitotic Cells (%) [9]: 40% | Population Normal (%) [9]: 69% | Population Pyknosed Nuclei (%) [9]: 10% | Population Tubulin-Different-Phenotype (%) [9]: 43% | Total Cell Count [9]: 136 | Population Apoptotic (%) [10]: 33% | Population Fragmented Nuclei (%) [10]: 39% | Population Healthy Nuclei (%) [10]: 57% | Population Hoechst High Intensity Objects (%) [10]: 13% | Population Membrane Permeable-Phenotype (%) [10]: 7% | Population Mitochondria Different-Phenotype (%) [10]: 1% | Population Mitotic Cells (%) [10]: 66% | Population Normal (%) [10]: 86% | Population Pyknosed Nuclei (%) [10]: 2% | Population Tubulin-Different-Phenotype (%) [10]: 64% | Total Cell Count [10]: 153 | Population Apoptotic (%) [11]: 50% | Population Fragmented Nuclei (%) [11]: 22% | Population Healthy Nuclei (%) [11]: 23% | Population Hoechst High Intensity Objects (%) [11]: 38% | Population Membrane Permeable-Phenotype (%) [11]: 51% | Population Mitochondria Different-Phenotype (%) [11]: 21% | Population Mitotic Cells (%) [11]: 50% | Population Normal (%) [11]: 61% | Population Pyknosed Nuclei (%) [11]: 53% | Population Tubulin-Different-Phenotype (%) [11]: 51% | Total Cell Count [11]: 230 | Population Apoptotic (%) [12]: 34% | Population Fragmented Nuclei (%) [12]: 15% | Population Healthy Nuclei (%) [12]: 34% | Population Hoechst High Intensity Objects (%) [12]: 44% | Population Membrane Permeable-Phenotype (%) [12]: 31% | Population Mitochondria Different-Phenotype (%) [12]: 40% | Population Mitotic Cells (%) [12]: 65% | Population Normal (%) [12]: 55% | Population Pyknosed Nuclei (%) [12]: 50% | Population Tubulin-Different-Phenotype (%) [12]: 72% | Total Cell Count [12]: 247

Source: ChEMBL document CHEMBL4689842, “EUbOPEN Chemogenomics Library wave 1” (2021)
